Measured values taken from ChEMBL document CHEMBL5380787, “Optimized M24B Aminopeptidase Inhibitors for CARD8 Inflammasome Activation” (J Med Chem, 2023).
Calls of active or inactive are those of the source. No cut-off for these calls is given here.

What was measured:
THP-1 [1] = assay: Induction of pyroptosis in CARD8 knockout human THP-1 cells harboring dox-inducible […] E274R mutant assessed as cell death by measuring LDH release at 20 uM pretreated with doxycycline for 16 hrs followed by compound addition and measured after 6 hrs; format: functional, cell-based
Outline: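 CARD8−/− THP-1 cells carrying a doxycycline-inducible CARD8 E274R mutant were exposed or not to DOX at 100 ng/mL for 16 h. Compound was then added at 20 μM for 6 h, followed by LDH release and immunoblot analysis.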

MV4-11 [2] = assay: Induction of cell death in CASP1 knockout human MV4-11 cells assessed as increase in PI uptake at 6.25 uM incubated for 6 hrs by PI staining based fluorescence analysis; format: functional
Outline: (§1)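 PI flux assay. 2 × 10^4 MV4;11 (WT, CARD8−/− or CASP1−/−) or OCI-AML2 cells in RPMI were given compound at 6.25 μM plus PI at 10 μM final. Fluorescence (Ex/Em 535/617 nm) was read every 5 min at 37 °C for 6 h, baseline-corrected to DMSO and normalized to the maximum response. n = 3.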

OCI-AML2 [3] = assay: Induction of pyroptosis in human OCI-AML2 cells assessed as LDH release at 20 uM incubated for 24 hrs; format: functional, cell-based
Outline: (§2)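 Cells (MV4;11, OCI-AML2 or THP-1; WT or the knockout named) plated at 5 × 10^5 cells/well and exposed to 20 μM compound for 24 h. LDH in the supernatant was measured relative to a Triton X-100 lysis control. For immunoblots, cells were washed in PBS, sonicated, protein-normalized, run on SDS-PAGE and probed for GSDMD cleavage. n = 3.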

OCI-AML2 [4] = assay: Induction of cell death in human OCI-AML2 cells assessed as reduction in cell viability incubated for 24 hrs by celltiter-glo assay; format: functional, cell-based
Outline: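 OCI-AML2 cells, WT or CARD8−/−, were grown in RPMI 1640 with 10% FBS and plated at 2000 cells/well. Compound was added over a range of concentrations for 24 h, and viability was then read by CellTiter-Glo luminescence. Means ± SEM, n = 3.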

HEK-293T = assay: Induction of pyroptosis in human HEK293T cells expressing CASP1 and GSDMD cotransfected with dTAG-CARD8ZUC and CARD8 FIIND S297A assessed as destabilization of DPP9-CARD8 ternary complex by measuring LDH release at 20 uM incubated for 6 hrs in presence of dTAG13; format: functional, cell-based
THP-1 [5] = assay: Induction of pyroptosis in XPNPEP1 knockout human THP-1 cells assessed as LDH release at 20 uM incubated for 24 hrs; format: functional, cell-based; outline: as §2
MV4-11 [6] = assay: Induction of pyroptosis in human MV4-11 cells assessed as LDH release at 20 uM incubated for 24 hrs; format: functional, cell-based; outline: as §2
THP-1 [7] = assay: Induction of pyroptosis in DPP8/9 knockout human THP-1 cells assessed as LDH release at 20 uM incubated for 24 hrs; format: functional, cell-based; outline: as §2
BMDM = assay: Induction of pyroptosis in C57BL/6J mouse BMDM cells expressing NLRP1A and NLRP1B allele 2 assessed as LDH release at 20 uM incubated for 24 hrs; format: functional, cell-based
Outline: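 Bone marrow cells from femurs and tibias of 7–12-week-old C57BL/6J mice were RBC-lysed and differentiated for 6 days at 37 °C in DMEM with 10% FBS and 15–20% L-cell medium, then replated. Cells were exposed to 20 μM compound for 24 h. Read-outs were LDH release against a lysis control and GSDMD immunoblot.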

[8] = target: T1, Xaa-Pro dipeptidase (Homo sapiens) (UniProt P12955); assay: Inhibition of recombinant human PEPD using Ala-Pro as substrate assessed as alanine release by measuring increase in fluorescense signal at 1 uM by fluorescence based analysis relative to control
T1 sequence (whole entry): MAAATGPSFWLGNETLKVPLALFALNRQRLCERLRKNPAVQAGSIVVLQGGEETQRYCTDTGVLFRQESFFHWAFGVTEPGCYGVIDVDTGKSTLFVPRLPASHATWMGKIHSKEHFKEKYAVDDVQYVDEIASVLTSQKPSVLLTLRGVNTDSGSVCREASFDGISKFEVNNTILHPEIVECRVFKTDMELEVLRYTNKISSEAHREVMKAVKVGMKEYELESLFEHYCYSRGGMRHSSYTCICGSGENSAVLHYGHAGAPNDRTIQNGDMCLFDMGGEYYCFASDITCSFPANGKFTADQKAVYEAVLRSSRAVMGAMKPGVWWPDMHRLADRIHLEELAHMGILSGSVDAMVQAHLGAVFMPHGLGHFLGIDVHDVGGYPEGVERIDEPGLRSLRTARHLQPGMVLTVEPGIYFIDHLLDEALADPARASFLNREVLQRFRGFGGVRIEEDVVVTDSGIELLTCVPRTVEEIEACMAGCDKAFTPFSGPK
Outline: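 Recombinant human PEPD at 50 nM was incubated with Ala-Pro at 40 μM final and compound. Released alanine was detected by coupled alanine transaminase/pyruvate oxidase conversion to H2O2 and resorufin fluorescence (Ex/Em 535/587 nm) at 25 °C.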

THP-1 [9] = assay: Induction of pyroptosis in human THP-1 cells assessed as GSDMD cleavage at 20 uM incubated for 24 hrs by immunoblot analysis; format: functional, cell-based; outline: as §2
THP-1 [10] = assay: Induction of pyroptosis in human THP-1 cells assessed as LDH release at 20 uM incubated for 24 hrs; format: functional, cell-based; outline: as §2
Xaa-Pro aminopeptidase 1 = Xaa-Pro aminopeptidase 1 (Homo sapiens, UniProt Q9NQW7); assay: Inhibition of 6-His tagged XPNPEP1 (unknown origin) expressed in Escherichia coli Rosetta DE3 cells using H-Lys(abz)-Pro-Pro-pNA as substrate at 20 uM incubated for 60 mins by fluorescence based analysis relative to control
Outline: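 His6-tagged XPNPEP1 was expressed in E. coli Rosetta DE3 (IPTG, 16 h, 37 °C) and purified on TALON resin. Enzyme at 3.5 nM was exposed to compound, then H-Lys(abz)-Pro-Pro-pNA was added at 100 μM final. Fluorescence (Ex/Em 320/410) was followed for 60 min. Single-point inhibition used 20 μM; IC50 as mean ± SEM of three biological replicates.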

THP-1 [11] = assay: Induction of pyroptosis in PEPD knockout human THP-1 cells assessed as LDH release at 20 uM incubated for 24 hrs; format: functional, cell-based; outline: as §2
THP-1 [12] = assay: Induction of pyroptosis in PEPD/XPNPEP1 knockout human THP-1 cells assessed as GSDMD clevage at 20 uM incubated for 24 hrs by immunoblot analysis; format: functional, cell-based; outline: as §2
MV4-11 [13] = assay: Induction of cell death in CARD8 knockout human MV4-11 cells assessed as increase in PI uptake at 6.25 uM incubated for 6 hrs by PI staining based fluorescence analysis; format: functional; outline: as §1
THP-1 [14] = assay: Induction of pyroptosis in PEPD/XPNPEP1 knockout human THP-1 cells assessed as LDH release at 20 uM incubated for 24 hrs; format: functional, cell-based; outline: as §2

Sequence of Xaa-Pro aminopeptidase 1 (Q9NQW7 whole entry): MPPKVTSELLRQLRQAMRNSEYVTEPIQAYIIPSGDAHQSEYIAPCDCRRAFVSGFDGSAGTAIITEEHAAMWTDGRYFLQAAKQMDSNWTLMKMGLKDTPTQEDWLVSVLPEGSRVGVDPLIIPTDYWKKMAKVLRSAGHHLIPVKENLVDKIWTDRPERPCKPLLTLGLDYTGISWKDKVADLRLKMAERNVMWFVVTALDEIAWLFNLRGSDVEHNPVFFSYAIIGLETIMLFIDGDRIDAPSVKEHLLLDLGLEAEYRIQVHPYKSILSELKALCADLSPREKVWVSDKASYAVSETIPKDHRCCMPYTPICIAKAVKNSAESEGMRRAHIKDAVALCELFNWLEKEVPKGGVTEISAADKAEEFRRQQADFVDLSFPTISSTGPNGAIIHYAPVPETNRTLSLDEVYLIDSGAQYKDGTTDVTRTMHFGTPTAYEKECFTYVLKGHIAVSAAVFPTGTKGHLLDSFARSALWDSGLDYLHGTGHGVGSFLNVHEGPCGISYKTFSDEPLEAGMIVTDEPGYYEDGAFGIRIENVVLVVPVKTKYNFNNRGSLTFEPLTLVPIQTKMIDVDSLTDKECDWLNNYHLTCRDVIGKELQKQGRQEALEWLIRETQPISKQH

SMILES | Activity (THP-1 [1]) | Activity (MV4-11 [2]) | Activity (OCI-AML2 [3]) | Activity (OCI-AML2 [4]) | Activity (HEK-293T) | Activity (THP-1 [5]) | Activity (MV4-11 [6]) | Activity (THP-1 [7]) | Activity (BMDM) | inhibition [8] [%] | Activity (THP-1 [9]) | Activity (THP-1 [10]) | inhibition (Xaa-Pro aminopeptidase 1) [%] | Activity (THP-1 [11]) | Activity (THP-1 [12]) | Activity (MV4-11 [13]) | Activity (THP-1 [14])
COC(=O)[C@H](CC(C)C)NC(=O)[C@@H]1CCCN1C(=O)[C@@H](O)[C@H](N)CC(C)C | inactive | inactive | Active | Active | Active | Active | Active | inactive | inactive | 60 | Active | Active | 74 | Active | inactive | inactive | inactive
COC(=O)[C@@H]1CCCN1C(=O)[C@@H](O)[C@H](N)CC(C)C | inactive | inactive | Active | Active | Active | Active | Active | inactive | inactive | 48 | Active | Active | 96 | Active | inactive | inactive | inactive
